Reference: ChEMBL document CHEMBL1137702, “Identification of hydrolytically stable and selective P2Y(1) receptor agonists” (Eur J Med Chem, 2009)
Activity calls are given as the source filed them. The calls are words filed in the database; no cut-off is given here.

Legend:
[1] = target: T1, Ectonucleoside triphosphate diphosphohydrolase 2 (Homo sapiens) (UniProt Q9Y5L3); assay: Inhibition of human NTPDase 2 expressed in human 293T cells; type: cell-based
T1 sequence (whole entry): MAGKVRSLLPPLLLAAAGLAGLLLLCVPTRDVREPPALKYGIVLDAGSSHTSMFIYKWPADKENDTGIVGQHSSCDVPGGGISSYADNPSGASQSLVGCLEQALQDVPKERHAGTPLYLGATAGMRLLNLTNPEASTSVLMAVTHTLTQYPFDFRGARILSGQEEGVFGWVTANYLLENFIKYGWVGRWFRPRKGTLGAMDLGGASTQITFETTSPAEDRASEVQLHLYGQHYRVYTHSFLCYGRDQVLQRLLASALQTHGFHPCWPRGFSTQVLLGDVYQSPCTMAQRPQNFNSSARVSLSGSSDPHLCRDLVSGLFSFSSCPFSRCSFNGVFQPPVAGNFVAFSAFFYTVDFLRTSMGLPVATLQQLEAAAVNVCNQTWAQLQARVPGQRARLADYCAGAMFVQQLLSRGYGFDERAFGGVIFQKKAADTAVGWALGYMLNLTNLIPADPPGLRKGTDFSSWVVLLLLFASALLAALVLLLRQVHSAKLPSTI

[2] = target: P2Y purinoceptor 4 (Homo sapiens, UniProt P51582); assay: Agonist activity at human P2Y4 receptor expressed in human 1321N1 cells assessed as increase in intracellular calcium concentration by dual-excitation spectrofluorimetric analysis; type: functional, cell-based
Procedure, shortened: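 1321N1 astrocytoma cells stably expressing the receptor (turkey P2Y1, human P2Y2, human P2Y4, rat P2Y6) were grown with G-418 selection. Fura-2-loaded cell suspensions were exposed at 37 °C in 10 mM HEPES-buffered saline pH 7.4 with 1 mM CaCl2 and 1 mM MgCl2. Peak [Ca2+]i rise was measured over a range of concentrations to derive EC50.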

[3] = target: T2, Ectonucleotide pyrophosphatase/phosphodiesterase family member 1 (Homo sapiens) (UniProt P22413); assay: Activity of human NPP1 expressed in human 293T cells assessed as drug hydrolysis at 100 uM after 20 mins by reverse-phase HPLC relative to p-nitrophenyl-thymidine-5-monophosphate; type: cell-based; design: scale not given: the % may be the effect or the level left
T2 sequence (whole entry): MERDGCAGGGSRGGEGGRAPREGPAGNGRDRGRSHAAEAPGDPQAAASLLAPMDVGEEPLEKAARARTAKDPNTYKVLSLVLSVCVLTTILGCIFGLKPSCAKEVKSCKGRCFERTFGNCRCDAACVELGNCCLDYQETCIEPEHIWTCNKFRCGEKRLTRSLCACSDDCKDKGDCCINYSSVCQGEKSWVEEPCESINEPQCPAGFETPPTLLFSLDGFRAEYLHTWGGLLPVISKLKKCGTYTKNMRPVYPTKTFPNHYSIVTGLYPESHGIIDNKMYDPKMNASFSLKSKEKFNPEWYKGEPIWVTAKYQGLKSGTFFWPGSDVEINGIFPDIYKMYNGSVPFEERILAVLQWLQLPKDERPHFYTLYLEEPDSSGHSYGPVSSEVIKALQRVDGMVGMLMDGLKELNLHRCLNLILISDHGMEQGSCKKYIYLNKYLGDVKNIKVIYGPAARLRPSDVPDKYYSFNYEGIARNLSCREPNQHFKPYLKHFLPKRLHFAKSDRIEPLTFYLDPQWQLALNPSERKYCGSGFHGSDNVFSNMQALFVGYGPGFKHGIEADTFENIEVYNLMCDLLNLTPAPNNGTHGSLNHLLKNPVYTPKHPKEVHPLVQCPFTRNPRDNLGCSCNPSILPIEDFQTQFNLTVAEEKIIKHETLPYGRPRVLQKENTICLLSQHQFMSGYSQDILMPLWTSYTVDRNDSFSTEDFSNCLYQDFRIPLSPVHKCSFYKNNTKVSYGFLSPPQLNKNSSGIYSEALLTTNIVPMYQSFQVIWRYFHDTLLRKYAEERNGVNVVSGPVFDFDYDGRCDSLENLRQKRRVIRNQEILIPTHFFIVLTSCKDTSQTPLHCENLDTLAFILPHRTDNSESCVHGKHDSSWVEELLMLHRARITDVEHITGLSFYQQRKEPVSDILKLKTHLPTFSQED
Procedure, shortened: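 Crude extract of 293T cells transfected with human NPP1 or NPP3, pre-incubated 3 min at 37 °C in 1 mM CaCl2, 140 mM NaCl, 5 mM KCl, 50 mM Tris pH 8.5. Substrate at 100 µM final for 20 min, stopped in ice-cold perchloric acid and neutralized with KOH. Loss of analogue quantified by reverse-phase HPLC with ion-pair phosphate mobile phase pH 7.0. pnp-TMP (p-nitrophenol at 410 nm) served as the 100% reference.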

[4] = target: T3, Ectonucleoside triphosphate diphosphohydrolase 8 (Homo sapiens) (UniProt Q5MY95); assay: Inhibition of human NTPDase 8 expressed in human 293T cells; type: cell-based
T3 sequence (whole entry): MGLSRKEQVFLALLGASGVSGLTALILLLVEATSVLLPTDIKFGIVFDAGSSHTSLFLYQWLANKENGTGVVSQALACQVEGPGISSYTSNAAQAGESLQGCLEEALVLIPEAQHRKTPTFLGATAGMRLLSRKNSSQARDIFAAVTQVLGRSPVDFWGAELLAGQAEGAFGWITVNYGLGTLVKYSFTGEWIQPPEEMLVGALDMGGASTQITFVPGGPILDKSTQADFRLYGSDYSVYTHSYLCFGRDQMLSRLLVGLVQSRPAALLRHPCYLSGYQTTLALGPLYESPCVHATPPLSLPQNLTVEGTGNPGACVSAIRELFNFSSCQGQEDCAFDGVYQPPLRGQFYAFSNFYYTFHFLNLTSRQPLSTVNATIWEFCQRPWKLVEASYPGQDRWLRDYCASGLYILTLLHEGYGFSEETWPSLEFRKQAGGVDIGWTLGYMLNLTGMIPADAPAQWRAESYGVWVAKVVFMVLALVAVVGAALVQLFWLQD

[5] = target: T4, Ectonucleoside triphosphate diphosphohydrolase 3 (Homo sapiens) (UniProt O75355); assay: Inhibition of human NTPDase 3 expressed in human 293T cells; type: cell-based
T4 sequence (whole entry): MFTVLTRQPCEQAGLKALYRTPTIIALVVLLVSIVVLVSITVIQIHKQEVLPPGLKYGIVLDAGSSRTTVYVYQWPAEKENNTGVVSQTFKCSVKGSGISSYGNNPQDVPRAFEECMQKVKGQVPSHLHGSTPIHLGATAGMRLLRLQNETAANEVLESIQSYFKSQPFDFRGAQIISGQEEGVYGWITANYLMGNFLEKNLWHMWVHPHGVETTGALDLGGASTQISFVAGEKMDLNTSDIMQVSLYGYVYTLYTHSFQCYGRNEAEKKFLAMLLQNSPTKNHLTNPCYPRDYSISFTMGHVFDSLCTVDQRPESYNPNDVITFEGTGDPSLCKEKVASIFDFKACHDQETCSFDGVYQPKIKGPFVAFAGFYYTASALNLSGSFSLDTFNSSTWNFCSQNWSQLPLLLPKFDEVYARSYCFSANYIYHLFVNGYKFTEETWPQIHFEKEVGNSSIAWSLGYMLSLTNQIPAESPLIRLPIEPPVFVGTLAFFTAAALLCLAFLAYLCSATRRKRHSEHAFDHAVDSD

Sequence of P2Y purinoceptor 4 (P51582 whole entry): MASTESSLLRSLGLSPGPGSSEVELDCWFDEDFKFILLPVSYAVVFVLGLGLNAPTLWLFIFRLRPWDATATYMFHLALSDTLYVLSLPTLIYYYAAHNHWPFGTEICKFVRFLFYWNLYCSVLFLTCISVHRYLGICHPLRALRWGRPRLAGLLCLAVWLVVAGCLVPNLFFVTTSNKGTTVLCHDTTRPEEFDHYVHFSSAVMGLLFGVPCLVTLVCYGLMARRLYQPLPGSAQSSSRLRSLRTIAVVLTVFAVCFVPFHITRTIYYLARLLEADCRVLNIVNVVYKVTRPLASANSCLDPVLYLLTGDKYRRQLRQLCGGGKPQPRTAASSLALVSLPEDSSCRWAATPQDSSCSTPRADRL

| SMILES | Activity [1] | Activity [2] | Activity [3] [%] | Activity [4] | Activity [5] |
| --- | --- | --- | --- | --- | --- |
| CSc1nc(N)c2ncn([C@@H]3O[C@H](COP(=O)(O)OP(=O)(O)CP(=O)(O)O)[C@@H](O)[C@H]3O)c2n1 | inactive | inactive | 23 | inactive | inactive |
| BP(=O)(OC[C@H]1O[C@@H](n2cnc3c(N)ncnc32)[C@H](O)[C@@H]1O)OP(=O)(O)CP(=O)(O)O (stereo not given in full) | inactive | inactive | 0 | inactive | inactive |
| BP(=O)(OC[C@H]1O[C@@H](n2cnc3c(N)ncnc32)[C@H](O)[C@@H]1O)OP(=O)(O)CP(=O)(O)O (single isomer, unassigned; diastereomer B) | inactive | inactive | 4 | inactive | inactive |

Now from value to molecule:

| Activity [1] | Activity [2] | Activity [3] [%] | Activity [4] | Activity [5] | SMILES |
| --- | --- | --- | --- | --- | --- |
| inactive | inactive | 0 | inactive | inactive | BP(=O)(OC[C@H]1O[C@@H](n2cnc3c(N)nc(SC)nc32)[C@H](O)[C@@H]1O)OP(=O)(O)CP(=O)(O)O (single isomer, unassigned; diastereomer A) |
| inactive | inactive | < 1 | inactive | inactive | BP(=O)(OC[C@H]1O[C@@H](n2cnc3c(N)nc(SC)nc32)[C@H](O)[C@@H]1O)OP(=O)(O)CP(=O)(O)O (single isomer, unassigned; diastereomer B) |
